Each block holds one molecule with its values, some of them ahead of it.
Key:
[1] = test system: kinases in lysates of HEK293T cells expressing Hck^FLAG V284C; experiment: Kinobead kinome profiling of CystIMATIK probes; assay type: binding, human; settings: 10 μM probe vs DMSO, ~220 kinases enriched
Src^3D V284C = Src^3D V284C (Homo sapiens, UniProt P12931, V284C); experiment: Inhibitor IC50 determination, fluorescent SFK peptide kinase assay; assay type: biochemical; settings: 1 mM ATP
Procedure, shortened: (§1)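 Kinase concentrations were set in the linear range by prior titration: Src3D WT or V284C at 7.5 nM, Hck3D WT or V284C at 5 nM. Kinase was incubated 30 min with test compound (30 μM top, 3-fold serial dilutions, 10 points) and 1 mM ATP in HEPES pH 7.5 buffer with MgCl2, EGTA, BSA, vanadate and BME. Then 20 μM pyrene-labelled SFK peptide was added for 2 h. Fluorescence was read at ex 344/em 405 nm, in triplicate.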

Hck^3D WT = Hck^3D WT (Homo sapiens, UniProt P08631); experiment: as above; assay type: biochemical; settings: 1 mM ATP
Procedure, shortened: as §1

Src^3D WT = Src^3D WT (Homo sapiens, UniProt P12931); experiment: as above; assay type: biochemical; settings: 1 mM ATP
Procedure, shortened: as §1

[2] = test system: Src^GFP V284C-expressing SYFs; experiment: Membrane blebbing microscopy; assay type: cell-based, murine; settings: for membrane blebbing: 15 min treatment, 3 μM 2 or 10 μM 3 (1, 3 or 10 μM 3 for dose dependence)
Procedure, shortened: (§2)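 SYF cells were seeded on glass slides at 2×10^4 and transfected 24 h later with turbofectin (3:1 μL:μg DNA). At 24 h post-transfection, cells were exposed to test compound for 15 min; where indicated, 10 μM ROCK inhibitor was given for 2 h beforehand. Cells were PBS-washed, fixed in 4% paraformaldehyde for 15 min, and stained with NucBlue and Alexa647-wheat-germ agglutinin for 15 min. The fraction of cells showing blebs was scored.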

Src^FLAG V284C = Src^FLAG V284C (Homo sapiens, UniProt P12931, V284C); experiment: SH3 domain pulldown assay with inhibitor-treated cells; assay type: cell-based; settings: HEK293 cells treated with 10 μM probe for 2 h; immobilized SH3 domain ligand
Procedure, shortened: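 HEK293T cells expressing SrcFLAG V284C were treated with 10 μM test compound for 2 h. They were then PBS-washed and lysed for 20 min on ice in modified RIPA (pH 7.8, 1% IGEPAL, protease/phosphatase inhibitors, 10 μM compound). Lysates were cleared at 17,000x g, 4 °C, then incubated with SNAP-immobilized SH3 ligand resin, rotating at room temperature for 1 h. Retained Src was quantified by anti-FLAG blotting, n=3.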

[3] = test system: Fyn^myr V284C-expressing SYFs; experiment: Membrane blebbing microscopy; assay type: cell-based, murine; settings: 10 μM 3, 15 min
Procedure, shortened: as §2

[4] = test system: SYFs expressing Src^GFP WT; experiment: Membrane blebbing microscopy; assay type: cell-based, murine; settings: 10 μM 3, 15 min; Src^GFP WT resistant to probes
[5] = test system: Src^GFP G2A/V284C-expressing SYFs; experiment: Membrane blebbing microscopy; assay type: cell-based, murine; settings: 10 μM 3, 15 min; non-myristoylatable Src
Procedure, shortened: as §2

Src^FL K445C = Src^FL K445C (Homo sapiens, UniProt P12931, K445C); experiment: Isotope-coded maleimide labeling and mass spectrometry; settings: 5 μM inhibitor
Procedure, shortened: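 Purified SrcFL K445C was diluted to 800 nM in HEPES pH 7.6 buffer with 5% glycerol and 0.02% DDM. It was incubated with 5 μM test compound at 25 °C for 30 min, then labelled with 1 mM heavy or light N-ethyl maleimide at 25 °C for 30 min. The reaction was quenched with 10 mM DTT. Heavy and light reactions were mixed, and protein was precipitated with deoxycholate/TCA on ice before mass spectrometry.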

Sequence of Hck^3D WT (P08631 81-526): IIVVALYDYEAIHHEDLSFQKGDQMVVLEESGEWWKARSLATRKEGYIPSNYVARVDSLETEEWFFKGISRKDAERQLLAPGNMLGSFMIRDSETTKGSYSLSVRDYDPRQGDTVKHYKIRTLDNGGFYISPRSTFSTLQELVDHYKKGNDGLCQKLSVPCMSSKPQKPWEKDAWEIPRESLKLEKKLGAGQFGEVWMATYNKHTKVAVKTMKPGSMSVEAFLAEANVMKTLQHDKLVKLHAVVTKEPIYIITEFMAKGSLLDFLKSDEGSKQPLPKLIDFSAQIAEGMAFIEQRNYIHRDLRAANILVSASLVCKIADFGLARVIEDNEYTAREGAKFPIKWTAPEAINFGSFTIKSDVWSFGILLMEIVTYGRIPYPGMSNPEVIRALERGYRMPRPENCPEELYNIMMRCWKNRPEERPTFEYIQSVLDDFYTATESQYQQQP

Structure (SMILES): COCCn1c(/C=C(/C#N)C(=O)NC(C)C)c(-c2ccc(Cl)cc2)c2c(N)ncnc21 [compound 1, (E)- & (Z)-3-(4-Amino-5-(4-chlorophenyl)-7-(2-methoxyethyl)-7H-pyrrolo[2,3-d]pyrimidin-6-yl)-2-cyano-N-isopropylacrylamide]
kinases depleted from Kinobead matrix (selectivity) [1]: Hck^FLAG V284C was the only kinase among the ~220 enriched that was depleted | inhibition of Src V284C (IC50, Figure 4C) (Src^3D V284C): potently inhibited | inhibition of WT Hck (IC50, Figure 4C) (Hck^3D WT): insensitive | inhibition of WT Src (IC50, Figure 4C) (Src^3D WT): insensitive

Structure (SMILES): COCCn1c(/C=C(/C#N)C(=O)NC(C)C)c(-c2ccc(Oc3ccccc3)cc2)c2c(N)ncnc21 [compound 2, (E)- & (Z)-3-(4-Amino-7-(2-methoxyethyl)-5-(4-phenoxyphenyl)-7H-pyrrolo[2,3-d]pyrimidin-6-yl)-2-cyano-N-isopropylacrylamide]
membrane blebbing after pre-treatment with 2 prior to addition of 3 ([2]; 3 μM 2 for 15 min, then 10 μM 3 for 15 min): levels of blebbing comparable to cells treated with DMSO or 2 alone | membrane blebbing [2]: minimally affected | kinases depleted from Kinobead matrix (selectivity) [1]: Hck^FLAG V284C was the only kinase among the ~220 enriched that was depleted | SH3 domain accessibility (retained Src in SH3 pulldown) (Src^FLAG V284C): minimal pulldown | inhibition of Src V284C (IC50, Figure 4C) (Src^3D V284C): potently inhibited | inhibition of WT Hck (IC50, Figure 4C) (Hck^3D WT): minimal inhibition | inhibition of WT Src (IC50, Figure 4C) (Src^3D WT): minimal inhibition

Structure (SMILES): CNC(=O)C(C#N)=Cc1c(C#Cc2cc(NC(=O)c3cccc(C(F)(F)F)c3)ccc2C)c2cncnc2n1CCOC [compound 3, (E)- and (Z)-N-(3-((6-(2-cyano-3-(methylamino)-3-oxoprop-1-en-1-yl)-7-(2-methoxyethyl)-7H-pyrrolo[2,3-d]pyrimidin-5-yl)ethynyl)-4-methylphenyl)-3-(trifluoromethyl)benzamide]
membrane blebbing [3]: marked increase in blebbing | membrane blebbing [2]: induction of blebbing | SH3 domain accessibility (retained Src in SH3 pulldown) (Src^FLAG V284C): greatly increased | inhibition of Src V284C (IC50, Figure 4C) (Src^3D V284C): potently inhibited | inhibition of WT Hck (IC50, Figure 4C) (Hck^3D WT): minimal inhibition | membrane blebbing [4]: did not significantly increase membrane blebs | membrane blebbing [5]: did not produce blebbing | inhibition of WT Src (IC50, Figure 4C) (Src^3D WT): minimal inhibition

maleimide labeling of control cysteine residue, 6 complex vs 5 complex (Src^FL K445C; control peptide): no change in labeling | K445C maleimide labeling, open (6) compared to closed (5) conformation (Src^FL K445C; αF peptide, ratio 6 complex vs 5 complex): ~ 5 fold
Structure (SMILES): Cc1ccc(NC(=O)c2cccc(C(F)(F)F)c2)cc1C#Cc1nn(C2CCCC2)c2ncnc(N)c12 [compound 6, N-(3-((4-amino-1-cyclopentyl-1H-pyrazolo[3,4-d]pyrimidin-3-yl)ethynyl)-4-methylphenyl)-3-(trifluoromethyl)benzamide]

— publication PMC6474823 (Molecular cell, 2019)
